Test results as given in ChEMBL document CHEMBL1132646, “Synthesis and evaluation of new sulfur-containing L-arginine-derived inhibitors of nitric oxide synthase” (J Med Chem, 1999).

Experiments:
[1] = molecular target: T1, Nitric oxide synthase, inducible (Mus musculus, UniProt P29477); assay: Effective concentration against NADPH oxidase activity of iNOS
T1 sequence (P29477 whole entry): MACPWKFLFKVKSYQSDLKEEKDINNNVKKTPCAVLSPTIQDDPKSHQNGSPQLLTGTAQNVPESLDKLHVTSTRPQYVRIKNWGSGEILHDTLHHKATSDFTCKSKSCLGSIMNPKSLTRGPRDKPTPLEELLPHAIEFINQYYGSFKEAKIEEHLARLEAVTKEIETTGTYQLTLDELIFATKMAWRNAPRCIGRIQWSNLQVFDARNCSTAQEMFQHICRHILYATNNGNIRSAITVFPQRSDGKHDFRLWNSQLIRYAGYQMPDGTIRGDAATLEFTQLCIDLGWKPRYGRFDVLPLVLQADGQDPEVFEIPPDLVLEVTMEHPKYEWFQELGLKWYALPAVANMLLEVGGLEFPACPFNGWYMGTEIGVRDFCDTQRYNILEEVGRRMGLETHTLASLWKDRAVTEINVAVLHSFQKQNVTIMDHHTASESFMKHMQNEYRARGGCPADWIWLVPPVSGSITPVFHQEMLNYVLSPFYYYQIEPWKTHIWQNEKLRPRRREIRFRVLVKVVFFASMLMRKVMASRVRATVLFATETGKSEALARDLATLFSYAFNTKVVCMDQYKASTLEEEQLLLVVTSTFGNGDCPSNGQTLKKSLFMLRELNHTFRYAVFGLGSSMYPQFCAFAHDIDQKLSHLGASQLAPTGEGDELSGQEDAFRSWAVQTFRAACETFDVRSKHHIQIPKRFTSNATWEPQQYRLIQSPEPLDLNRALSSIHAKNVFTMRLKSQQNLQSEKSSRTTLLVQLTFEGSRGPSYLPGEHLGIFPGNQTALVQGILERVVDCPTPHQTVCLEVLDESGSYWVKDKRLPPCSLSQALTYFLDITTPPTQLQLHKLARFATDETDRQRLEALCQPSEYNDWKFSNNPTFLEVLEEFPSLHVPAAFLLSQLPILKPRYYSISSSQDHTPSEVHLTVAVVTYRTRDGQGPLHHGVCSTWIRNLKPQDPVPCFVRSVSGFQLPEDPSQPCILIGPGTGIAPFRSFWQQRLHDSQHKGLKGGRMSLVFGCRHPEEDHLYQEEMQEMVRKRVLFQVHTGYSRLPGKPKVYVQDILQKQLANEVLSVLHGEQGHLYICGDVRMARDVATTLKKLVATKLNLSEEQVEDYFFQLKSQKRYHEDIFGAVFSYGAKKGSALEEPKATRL
Summary of the method: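 Mouse His6-tagged iNOS (E. coli BL21-DE3 expressed, Ni-NTA purified), 0.5 μM, in 40 mM HEPES pH 7.4 with 0.3 mM DTT, 4 μM each FAD/FMN/H4B, 10 units/mL catalase and SOD, varied analogue concentrations; started with 0.1 mM NADPH. NADPH oxidation rate followed as absorbance drop at 340 nm, 37 °C, triplicate; EC50 for decreased oxidase activity.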

[2] = molecular target: T1, Nitric oxide synthase, inducible; assay: Inhibitory concentration against mouse inducible nitric oxide synthase (iNOS)
Summary of the method: (§1)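 Citrulline formation: 20 mM HEPES pH 7.4, 50 μM L-arginine with 0.05 μCi [14C]-L-arginine, 4 μM FAD/FMN/H4B, 1 mM DTT, 1 mg/mL BSA, varied inhibitor; nNOS 12.5 nM, eNOS 25 nM (both plus 1 mM CaCl2, 15 μg/mL calmodulin), iNOS 2.5 nM (mouse, His6-tagged). Initiated with NADPH, 10 min room temperature, stopped pH 5.5 EDTA; [14C]-citrulline separated on Dowex cation exchange, scintillation counted; duplicate.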

Nitric oxide synthase 1 = Nitric oxide synthase 1 (Homo sapiens, UniProt P29475); assay: Inhibitory concentration against mammalian Neuronal nitric oxide synthase (nNOS); summary of the method: as §1
Sequence of Nitric oxide synthase 1 (P29475 whole entry): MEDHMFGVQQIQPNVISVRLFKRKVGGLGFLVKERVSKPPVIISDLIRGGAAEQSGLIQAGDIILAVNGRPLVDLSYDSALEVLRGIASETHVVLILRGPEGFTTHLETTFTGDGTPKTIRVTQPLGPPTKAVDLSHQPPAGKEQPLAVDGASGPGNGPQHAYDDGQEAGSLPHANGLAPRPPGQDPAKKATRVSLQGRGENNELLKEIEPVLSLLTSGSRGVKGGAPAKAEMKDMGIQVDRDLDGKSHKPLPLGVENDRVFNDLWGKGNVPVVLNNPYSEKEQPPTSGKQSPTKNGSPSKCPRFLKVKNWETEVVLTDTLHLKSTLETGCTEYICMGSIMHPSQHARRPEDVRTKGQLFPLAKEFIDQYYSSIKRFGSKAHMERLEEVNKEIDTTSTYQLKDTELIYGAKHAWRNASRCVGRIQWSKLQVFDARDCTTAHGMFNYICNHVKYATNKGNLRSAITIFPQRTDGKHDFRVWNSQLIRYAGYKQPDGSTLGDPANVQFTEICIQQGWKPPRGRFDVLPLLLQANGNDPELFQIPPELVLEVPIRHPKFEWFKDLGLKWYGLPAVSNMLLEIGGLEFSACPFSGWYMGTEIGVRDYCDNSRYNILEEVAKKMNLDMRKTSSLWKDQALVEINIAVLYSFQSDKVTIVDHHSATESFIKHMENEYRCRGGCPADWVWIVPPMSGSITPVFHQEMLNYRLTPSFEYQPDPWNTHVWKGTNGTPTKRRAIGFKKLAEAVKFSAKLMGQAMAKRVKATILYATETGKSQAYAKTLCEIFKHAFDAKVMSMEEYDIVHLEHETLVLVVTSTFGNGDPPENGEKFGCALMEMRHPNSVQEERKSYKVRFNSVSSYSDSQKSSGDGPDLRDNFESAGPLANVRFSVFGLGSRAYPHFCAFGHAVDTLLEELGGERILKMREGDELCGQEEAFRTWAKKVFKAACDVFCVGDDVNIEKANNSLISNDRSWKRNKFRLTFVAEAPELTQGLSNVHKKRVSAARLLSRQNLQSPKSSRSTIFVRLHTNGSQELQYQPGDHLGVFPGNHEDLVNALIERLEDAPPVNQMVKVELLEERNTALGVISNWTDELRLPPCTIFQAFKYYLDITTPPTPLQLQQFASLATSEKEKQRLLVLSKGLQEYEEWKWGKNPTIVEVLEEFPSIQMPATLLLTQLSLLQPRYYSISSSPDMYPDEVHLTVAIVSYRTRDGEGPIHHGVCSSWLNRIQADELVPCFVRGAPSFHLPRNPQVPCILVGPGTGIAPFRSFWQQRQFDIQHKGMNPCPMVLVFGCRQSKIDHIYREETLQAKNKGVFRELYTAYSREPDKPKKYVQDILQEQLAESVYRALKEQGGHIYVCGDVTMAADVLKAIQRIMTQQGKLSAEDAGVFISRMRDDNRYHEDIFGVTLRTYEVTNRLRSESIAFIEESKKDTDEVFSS

Nitric oxide synthase 3 = molecular target: T2, Nitric oxide synthase 3 (Homo sapiens, UniProt P29474); assay: Inhibitory concentration against mammalian endothelial nitric oxide synthase (eNOS); summary of the method: as §1
T2 sequence (P29474 whole entry): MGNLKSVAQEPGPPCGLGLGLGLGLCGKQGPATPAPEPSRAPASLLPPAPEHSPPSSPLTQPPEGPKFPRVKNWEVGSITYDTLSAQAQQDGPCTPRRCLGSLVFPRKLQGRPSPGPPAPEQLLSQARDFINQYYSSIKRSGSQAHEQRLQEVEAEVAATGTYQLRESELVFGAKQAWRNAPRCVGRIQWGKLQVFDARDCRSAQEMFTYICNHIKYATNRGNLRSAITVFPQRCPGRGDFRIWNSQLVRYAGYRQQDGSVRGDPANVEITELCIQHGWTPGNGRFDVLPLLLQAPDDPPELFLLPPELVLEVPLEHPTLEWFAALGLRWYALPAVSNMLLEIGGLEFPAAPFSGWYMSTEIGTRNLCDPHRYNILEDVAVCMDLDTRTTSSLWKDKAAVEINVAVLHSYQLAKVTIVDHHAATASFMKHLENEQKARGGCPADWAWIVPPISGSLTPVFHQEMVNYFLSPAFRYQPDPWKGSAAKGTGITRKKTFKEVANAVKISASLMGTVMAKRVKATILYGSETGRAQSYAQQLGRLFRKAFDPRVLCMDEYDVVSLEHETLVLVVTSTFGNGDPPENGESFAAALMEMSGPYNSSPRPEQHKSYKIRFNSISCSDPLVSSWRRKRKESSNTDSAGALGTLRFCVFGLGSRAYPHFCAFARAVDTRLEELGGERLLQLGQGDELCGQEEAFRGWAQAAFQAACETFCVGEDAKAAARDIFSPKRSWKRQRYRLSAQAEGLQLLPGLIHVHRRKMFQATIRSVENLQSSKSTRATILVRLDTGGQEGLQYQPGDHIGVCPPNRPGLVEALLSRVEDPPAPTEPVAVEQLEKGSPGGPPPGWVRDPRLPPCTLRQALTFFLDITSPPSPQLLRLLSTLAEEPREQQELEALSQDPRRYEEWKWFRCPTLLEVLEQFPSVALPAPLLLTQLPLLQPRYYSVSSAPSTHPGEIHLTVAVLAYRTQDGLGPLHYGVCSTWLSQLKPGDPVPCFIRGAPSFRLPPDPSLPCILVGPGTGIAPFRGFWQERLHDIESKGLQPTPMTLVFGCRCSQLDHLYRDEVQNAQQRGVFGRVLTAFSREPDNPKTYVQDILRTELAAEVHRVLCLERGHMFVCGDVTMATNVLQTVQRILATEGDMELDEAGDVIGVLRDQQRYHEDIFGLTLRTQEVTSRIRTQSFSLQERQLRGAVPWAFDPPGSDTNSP

Row | EC50 [1] [µM] | IC50 [2] [µM] | Ki [2] [µM] | IC50 (Nitric oxide synthase 1) [µM] | IC50 (Nitric oxide synthase 3) [µM] | Structure (SMILES)
1 | 180 | 320 | 58 | 327 | 752 | CS/C(=N/N)NCCC[C@H](N)C(=O)O
2 | 190 | 3710 | 202 | 1620 | 3060 | NNC(=S)NCCC[C@H](N)C(=O)O
3 | 6.6 | 13 | 7 | 6.7 | 19.7 | CS/C(=N/O)NCCC[C@H](N)C(=O)O
